Laboratory results published in ChEMBL document CHEMBL5357044, “Discovery of a dual-acting inhibitor of interleukin-1β and STATs for the treatment of inflammatory bowel disease” (RSC Med Chem, 2024).
Active and inactive are the calls of the source. No cut-off for these calls is given here.

Columns and labels:
Intestine [1] = assay: Anti-colitis activity against DSS-induced ulcerative colitis mouse model assessed as decrease in caspase-1 level in intestinal tissue at 0.2 to 0.6 mg/kg, ip treated every 72 hrs for 9 days by Western blot analysis; type: functional, organism-based; details: dose 0.2-0.6 mg/kg, time 9.0 day
Summary of the method: (§1)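 DSS model (2.5% in drinking water days 1–7, water days 8–9). Dosing was i.p. at 0.2 and 0.6 mg kg−1 in 50% PEG300 on days 2, 5, 8. Intestinal tissue taken at sacrifice on day 9. Lysed in RIPA with protease inhibitor and BCA-quantified, then run on SDS-PAGE/PVDF and probed for STAT1, STAT3, STAT5 and caspase-1. ECL detection.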

[2] = target: NACHT, LRR and PYD domains-containing protein 3 (Mus musculus, UniProt Q8R4B8); assay: Inhibition of NLRP3 inflammasome activation in mouse J774.A1 cells assessed as reduction in LPS-stimulated IL-1beta level pretreated for 1 hr followed by nigericin treatment for 1 hr by ELISA; type: cell-based
Summary of the method: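 J774A.1 cells (DMEM, 10% FBS) primed with LPS 1 μg mL−1 for 5 h, compound 1 h, then nigericin 10 μM for 1 h. Supernatant IL-1β by ELISA; IC50 from three separate determinations.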

[3] = target: NLR family CARD domain-containing protein 4 (Mus musculus) (UniProt Q3UP24); assay: Inhibition of NLRC4 inflammasome activation in mouse BMDM cells assessed as reduction in LPS-stimulated IL-1beta level at 50 to 200 nM pretreated for 1 hr followed by FLA-ST Ultrapure treatment for 4 hrs by ELISA; type: cell-based; details: dose 50-200 nM, time 5.0 hrs
Summary of the method: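 BMDMs (RPMI 1640, 10% FBS, Glutamax, 20 ng mL−1 M-CSF) primed with 0.5 μg mL−1 LPS for 3 h, then compound for 1 h. Stimulated 4 h with FLA-ST Ultrapure 2.5 μg mL−1 (NLRC4) or poly(dA/dT) 0.25 μg mL−1 (AIM2). IL-1β measured by ELISA.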

[4] = target: Signal transducer and activator of transcription 3 (Mus musculus) (UniProt P42227); assay: Inhibition of STAT3 expression in LPS-treated mouse J774.A1 cells at 50 to 200 nM treated for 1 hr by Western blot analysis; type: cell-based; details: dose 50-200 nM
Summary of the method: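 J774A.1 cells pretreated with LPS and compound, lysed in RIPA. pSTAT1, STAT1, pSTAT3, STAT3, pSTAT5 and STAT5 detected by SDS-PAGE western blot with ECL.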

Colon [5] = assay: Downregulation of TNF-alpha level in colon tissue of DSS-induced ulcerative colitis mouse model at 0.2 to 0.6 mg/kg, ip treated every 72 hrs for 9 days by ELISA; type: functional, organism-based; details: dose 0.2-0.6 mg/kg, time 9.0 day
Summary of the method: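 Colitis induced with 2.5% DSS in drinking water on days 1–7, plain water days 8–9. Compound given i.p. at 0.2 and 0.6 mg kg−1 in 50% PEG300 on days 2, 5 and 8. Mice killed on day 9; colon tissue cytokines measured by ELISA. Mean ± s.e.m.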

Intestine [6] = assay: Anti-colitis activity against DSS-induced ulcerative colitis mouse model assessed as decrease in STAT-3 level in intestinal tissue at 0.2 to 0.6 mg/kg, ip treated every 72 hrs for 9 days by Western blot analysis; type: functional, organism-based; details: dose 0.2-0.6 mg/kg, time 9.0 day; summary of the method: as §1
Colon [7] = assay: Anti-colitis activity against DSS-induced ulcerative colitis mouse model assessed as increase in goblet cells in colon tissue at 0.2 to 0.6 mg/kg, ip treated every 72 hrs for 9 days by H and E staining based analysis; type: functional, organism-based; details: dose 0.2-0.6 mg/kg, time 9.0 day
Summary of the method: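 Colons were taken on day 9 from 2.5% DSS-fed mice (DSS days 1–7). Dosing was i.p. 0.2 or 0.6 mg kg−1 in 50% PEG300 on days 2, 5, 8. H&E-stained sections imaged at ×20 and scored for inflammatory infiltration, goblet cell depletion and crypt loss.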

Sequence of NLR family CARD domain-containing protein 4 (Mus musculus) (Q3UP24 whole entry, the tested form may be a part): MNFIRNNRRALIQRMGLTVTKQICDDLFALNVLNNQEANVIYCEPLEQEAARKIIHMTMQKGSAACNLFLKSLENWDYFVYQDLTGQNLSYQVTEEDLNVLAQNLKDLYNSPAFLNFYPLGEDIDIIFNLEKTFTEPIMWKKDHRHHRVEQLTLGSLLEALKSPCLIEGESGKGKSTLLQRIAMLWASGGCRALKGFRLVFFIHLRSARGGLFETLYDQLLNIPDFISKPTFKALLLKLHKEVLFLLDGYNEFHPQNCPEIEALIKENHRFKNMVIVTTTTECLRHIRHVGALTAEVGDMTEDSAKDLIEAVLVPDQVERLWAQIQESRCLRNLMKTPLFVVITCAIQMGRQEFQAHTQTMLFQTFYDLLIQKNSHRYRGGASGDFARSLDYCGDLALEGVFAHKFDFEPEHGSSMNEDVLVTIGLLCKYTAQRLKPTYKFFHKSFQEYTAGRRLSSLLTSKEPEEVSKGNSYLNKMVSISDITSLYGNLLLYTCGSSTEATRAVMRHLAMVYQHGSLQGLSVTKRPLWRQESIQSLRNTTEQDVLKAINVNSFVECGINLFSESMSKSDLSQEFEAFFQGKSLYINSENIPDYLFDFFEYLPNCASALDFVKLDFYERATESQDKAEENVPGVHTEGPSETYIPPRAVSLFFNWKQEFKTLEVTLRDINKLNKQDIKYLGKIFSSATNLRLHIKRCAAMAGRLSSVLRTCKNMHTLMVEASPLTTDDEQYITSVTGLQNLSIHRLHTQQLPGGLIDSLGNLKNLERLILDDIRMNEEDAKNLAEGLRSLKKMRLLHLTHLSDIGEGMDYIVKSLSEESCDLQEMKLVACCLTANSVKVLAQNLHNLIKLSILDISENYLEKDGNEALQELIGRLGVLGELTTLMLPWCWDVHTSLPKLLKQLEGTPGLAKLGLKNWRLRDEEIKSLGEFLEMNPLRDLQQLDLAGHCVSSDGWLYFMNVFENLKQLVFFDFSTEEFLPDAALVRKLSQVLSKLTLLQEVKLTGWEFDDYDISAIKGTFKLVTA
Sequence of Signal transducer and activator of transcription 3 (Mus musculus) (P42227 whole entry): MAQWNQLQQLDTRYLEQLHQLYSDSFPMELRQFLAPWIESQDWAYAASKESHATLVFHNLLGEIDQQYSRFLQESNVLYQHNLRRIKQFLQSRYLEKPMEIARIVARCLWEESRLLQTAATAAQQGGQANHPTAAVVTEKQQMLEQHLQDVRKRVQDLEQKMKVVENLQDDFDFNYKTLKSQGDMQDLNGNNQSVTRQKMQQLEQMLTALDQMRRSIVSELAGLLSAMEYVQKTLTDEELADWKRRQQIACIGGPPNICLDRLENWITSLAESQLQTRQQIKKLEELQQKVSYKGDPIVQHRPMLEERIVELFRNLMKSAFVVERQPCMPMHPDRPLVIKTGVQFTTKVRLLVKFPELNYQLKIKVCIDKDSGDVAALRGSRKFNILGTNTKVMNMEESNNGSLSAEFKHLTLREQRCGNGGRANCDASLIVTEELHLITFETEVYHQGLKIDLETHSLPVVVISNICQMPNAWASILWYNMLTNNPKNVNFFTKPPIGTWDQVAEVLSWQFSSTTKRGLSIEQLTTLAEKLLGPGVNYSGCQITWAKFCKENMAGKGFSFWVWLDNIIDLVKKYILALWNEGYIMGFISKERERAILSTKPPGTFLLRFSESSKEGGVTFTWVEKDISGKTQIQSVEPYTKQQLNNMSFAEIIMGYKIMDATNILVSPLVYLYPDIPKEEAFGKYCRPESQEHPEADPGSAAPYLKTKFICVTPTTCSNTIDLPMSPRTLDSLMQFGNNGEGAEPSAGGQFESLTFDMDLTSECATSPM
Sequence of NACHT, LRR and PYD domains-containing protein 3 (Q8R4B8 whole entry, the tested form may be a part): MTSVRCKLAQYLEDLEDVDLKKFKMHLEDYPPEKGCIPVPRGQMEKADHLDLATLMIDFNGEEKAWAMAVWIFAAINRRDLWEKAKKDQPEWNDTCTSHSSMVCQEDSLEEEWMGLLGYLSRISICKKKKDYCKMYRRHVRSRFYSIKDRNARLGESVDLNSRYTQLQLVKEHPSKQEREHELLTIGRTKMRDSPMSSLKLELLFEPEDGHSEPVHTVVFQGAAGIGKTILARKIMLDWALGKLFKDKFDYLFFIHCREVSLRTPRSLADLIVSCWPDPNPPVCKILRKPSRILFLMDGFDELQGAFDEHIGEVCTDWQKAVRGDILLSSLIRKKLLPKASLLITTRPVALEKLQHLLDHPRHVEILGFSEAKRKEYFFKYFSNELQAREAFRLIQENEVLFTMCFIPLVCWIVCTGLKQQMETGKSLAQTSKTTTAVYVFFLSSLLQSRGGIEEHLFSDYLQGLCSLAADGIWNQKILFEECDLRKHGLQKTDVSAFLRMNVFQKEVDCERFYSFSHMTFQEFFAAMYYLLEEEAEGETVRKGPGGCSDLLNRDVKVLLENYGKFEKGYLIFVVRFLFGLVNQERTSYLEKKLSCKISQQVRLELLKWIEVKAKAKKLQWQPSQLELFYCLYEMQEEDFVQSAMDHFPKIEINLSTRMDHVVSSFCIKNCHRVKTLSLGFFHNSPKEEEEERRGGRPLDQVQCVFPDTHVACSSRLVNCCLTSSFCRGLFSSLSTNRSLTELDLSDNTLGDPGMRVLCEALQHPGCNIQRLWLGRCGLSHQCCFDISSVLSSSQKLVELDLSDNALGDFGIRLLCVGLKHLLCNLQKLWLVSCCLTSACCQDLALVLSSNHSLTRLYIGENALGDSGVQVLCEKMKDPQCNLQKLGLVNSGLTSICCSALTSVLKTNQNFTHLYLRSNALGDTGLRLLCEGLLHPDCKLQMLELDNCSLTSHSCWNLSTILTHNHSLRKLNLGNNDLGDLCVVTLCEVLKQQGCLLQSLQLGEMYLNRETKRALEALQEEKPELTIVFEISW

IC50 [2]: 130 nM
inhibition [3]: inactive
inhibition [4]: inactive
SMILES: Cc1cc(/C=C/C(=O)c2ccc(C(=O)N[C@@H](Cc3ccccc3)C(=O)N[C@@H](CC(C)C)B(O)O)cc2)cc(C)c1O
Activity (Intestine [1]): Active
Activity (Colon [5]): inactive
Activity (Intestine [6]): inactive
Activity (Colon [7]): Active
